Screening data from PubChem.
MsrA act = bovine MsrA enzyme activators, primary screen, biochemical, absorbance, HTS; 0.3% of 360,000 active; purified bovine MsrA, absorbance read-out; AID 602163, 2012; activation, % at 10.6 µM; in the data active means activation above about 7.5%;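 further: 0% = vehicle and 100% = reference activator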
MsrA inhibitor = bovine MsrA enzyme inhibitors, primary screen, biochemical, absorbance, HTS; purified bovine MsrA, absorbance read-out; AID 651718, 2012; Methionine sulfoxide reductase A (Bos taurus); 0.75% of 360,000 active; inhibition, % at 15.5 µM;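 further: 0% = vehicle wells with enzyme and 100% = reference inhibitor wells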
proCasp7 act = procaspase-7 activators, primary screen, counter-screen for procaspase-3 activator project, biochemical, absorbance, HTS, human | Caspase-7 (Homo sapiens), P55210 | recombinant procaspase-7, Ac-DEVD-pNA absorbance 405 nm; D23A/D198A/D206A triple mutant, cannot self-cleave; scale: DMSO 0, 5 µM enzyme 100 | activation, % at 8.5 µM | 0.093% of 330,000 active | AID 463210, 2010;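 active means percent activation above the screen-wide mean plus 3 SD, cut at about 25% in these data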
Target sequence (P55210 whole entry D23A/D198A/D206A): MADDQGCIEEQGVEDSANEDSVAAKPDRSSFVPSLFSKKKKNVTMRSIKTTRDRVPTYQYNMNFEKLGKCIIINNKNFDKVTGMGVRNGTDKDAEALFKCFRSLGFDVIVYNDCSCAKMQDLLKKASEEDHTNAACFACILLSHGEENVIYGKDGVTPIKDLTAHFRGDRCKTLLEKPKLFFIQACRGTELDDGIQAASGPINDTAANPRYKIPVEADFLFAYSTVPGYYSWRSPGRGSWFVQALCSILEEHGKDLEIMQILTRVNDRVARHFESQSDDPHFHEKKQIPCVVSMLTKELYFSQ
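Test system: Procaspase-7 triple mutant (PC-7 D3A). Also added: Ac-DEVD-pNA substrate, 400 µM as added. Schedule: 1 h enzyme–compound preincubation and 2 h substrate reaction, both 25 °C. Signal: p-Nitroaniline absorbance at 405 nm, read at 0 and 120 min. Control set: low DMSO alone, high DMSO plus 5 µM PC-7.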
proCasp3 act = activators of human procaspase-3 D3A mutant, primary screen, biochemical, absorbance, PC-3 D3A mutant, single concentration. Caspase-3 (Homo sapiens), P42574. recombinant procaspase-3 D3A, Ac-DEVD-pNA absorbance 405 nm. activation, % at 8.5 µM. 0.11% of 330,000 active. AID 463141, 2010;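 active means activation above the mean of all tested compounds plus 3 SD, cut at about 21% in these data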;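 further: 0% = DMSO alone and 100% = DMSO wells spiked with extra 5 µM PC-3 D3A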
Target sequence (P42574 whole entry D9A/D28A/D175A): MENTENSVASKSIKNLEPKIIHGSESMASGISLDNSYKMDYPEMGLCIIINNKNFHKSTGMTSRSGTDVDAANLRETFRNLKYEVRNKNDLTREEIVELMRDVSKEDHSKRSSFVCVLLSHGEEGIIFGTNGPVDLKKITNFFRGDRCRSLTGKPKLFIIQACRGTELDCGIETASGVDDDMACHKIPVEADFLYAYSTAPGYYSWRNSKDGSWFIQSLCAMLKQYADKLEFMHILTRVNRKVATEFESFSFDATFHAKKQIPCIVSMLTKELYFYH
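Technique: 405 nm absorbance of p-nitroaniline, reads at 0 and 120 min; Test system: Procaspase-3 D3A mutant; Incubation: 1 h enzyme-compound preincubation, then 2 h substrate reaction, 25 °C; Repeats: singlicate, each compound tested once; Benchmarks: low control DMSO wells, high control DMSO plus 5 µM PC-3 D3A.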
Bfl-1 A1 inh = caspase 3/7 activation in MEF A1-2A-BIM cells, primary screen, A1 inhibitor project, cell-based, luminescence, HTS; Caspase-Glo 3/7 luminescence, 3 h; percent of clofoctol response, vehicle zero; caspase activation, % (no concentration beside the values); 0.066% of 330,000 active; AID 2462, 2010;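 active means over half of replicate activation scores above 10%, or exactly half above 10 with the replicate mean above 10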
MsrA conf = bovine MsrA inhibitors, retest, confirmation, biochemical, absorbance, HTS | purified bovine MsrA, absorbance read-out | inhibition, % at 15.5 µM | shares compounds with MsrA inhibitor | 41% of 2,300 active;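 further: coupled to thioredoxin reductase with NADPH and selenocystamine and DMSO as substrate; 0% = vehicle only and 100% = full effect of reference inhibitor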
Starred values were filed as active, the others as inactive; . = no result given. The list is not random: actives were taken first. Their share in the collection is about 1.2%. Unless noted, no stated cut-off is given here; in the data, active means inhibition above about 4.5%; inactive means the rest.

SMILES	MsrA act	MsrA inhibitor	proCasp7 act	proCasp3 act	Bfl-1 A1 inh	MsrA conf
O=[N+]([O-])c1ccc(N2CCN(S(=O)(=O)c3ccccc3[N+](=O)[O-])CC2)cc1NCc1cccnc1	-2.7	2.2	-7.6	-9.1	1.3	.
CCCN(C(=O)c1cn(CCC)c2ccccc12)c1ccc(Oc2cccnc2)cc1	.	0.5	.	.	.	.
O=C(NCc1cccs1)c1ccc2sc(C3=C[C@@H](O)[C@@H](O)[C@@H](CO)O3)nc2c1	-2.7	0.6	.	.	.	.
COc1ccc(C2CC(=O)C(c3cccc(Cl)c3)=CN2Cc2ccccc2)cc1 (configuration not stated)	.	1.1	.	.	.	.
O=C(c1cc(=O)c2ccccc2o1)N1CCCc2ccccc21	-3.6	2.3	16.8	1.9	-0.5	.
CC(=O)OCC(=O)Nc1ccc(N=Nc2ccccc2)cc1	-6.0	5.9*	9.1	2.1	-0.4	4.2
CCc1nccn1C(=O)c1cnn2c(C(F)F)cc(-c3ccc(C)cc3)nc12	-8.6	4.8*	-2.7	-8.2	1.5	25.6*
Cc1nc2c(C)cccn2c1/C(O)=C1\C(=O)C(=O)N(CCN(C)C)C1c1ccco1 (configuration not stated)	-8.5	4.7*	-32.8	-7.2	0.1	0.0
COCc1cc(C)nc(N/N=C/c2ccc(-c3ccc(Cl)cc3[N+](=O)[O-])o2)c1C#N	-4.4	6.4*	.	.	.	2.0
CC(C)(C)c1cc[n+](-c2[nH]c(=O)sc2/C=N/N=C(\[O-])c2cccnc2)cc1	-3.4	5.4*	-4.3	-7.6	0.5	5.9*
Cc1nc2ccccn2c1C(=O)N/N=C/c1ccc([N+](=O)[O-])o1	3.7	5.2*	-3.6	-5.2	0.6	3.1
NC(=O)c1ccc(NC(=O)COC(=O)CCCN2C(=O)c3cccc4cccc(c34)C2=O)cc1	-11.9	1.0	12.1	-10.3	-0.5	.
O=C(N/N=C/c1ccc[nH]1)c1ccc2c(c1)OCO2	-2.7	5.1*	4.9	-2.9	-0.2	4.0
CC(C)n1cc(/C=N/Nc2ccc(C(=O)O)cc2)c2ccccc21	-2.1	5.5*	-6.2	-6.9	-8.2	4.2
O=C(O)c1ccc(N/N=C/c2c[nH]c3ccccc23)cc1	-5.3	5.6*	-4.9	-11.8	-7.7	6.1*
CC1CCc2c(sc(NC(=O)c3ccco3)c2C(=O)O)C1 (configuration not stated)	-3.4	5.8*	-4.4	2.4	-10.7	4.7*
C/C(=N\Nc1nnc2c3ccccc3n(C)c2n1)c1ccc(C)o1	-2.5	5.6*	7.5	4.0	-0.4	2.0
COc1cc(/C=N\Nc2nc3ccccc3o2)cc(OC)c1OC	-4.3	5.2*	3.1	9.2	-0.2	3.0
Cc1cc(C)c(O)c(C(=O)CC2CC(=O)NC(=O)C2)c1	.	-0.7	.	.	.	.
Nc1[nH]c(C(=O)c2ccccc2)c(-c2ccc(Cl)c(F)c2)c1C(=O)c1c[nH]c2ccccc12	.	0.2	.	.	.	.
O=C(Cn1ncc(Cl)c(Cl)c1=O)NC1CCCCC1	-1.9	0.1	-7.0	2.4	-0.5	.
Cc1[nH]nc2c1C(c1ccc(Br)cc1)N(c1ccccc1)C2=O (configuration not stated)	.	-0.4	.	.	.	.
O=S1(=O)N=C(N/N=C/c2ccccn2)c2ccccc21	-5.8	3.6	8.2	-5.2	0.6	.
CCN(c1ccc(NC(=O)COC(=O)C2CCN(c3ccc(C(F)(F)F)cn3)CC2)cc1)C(C)C	-1.6	0.0	.	.	.	.
CN1C(=O)[C@@]2(C3=C(CCCC3=O)OC3=C2C(=O)OC2(CCCCC2)C3)c2ccccc21	.	-0.6	.	.	.	.
SMILES	MsrA act	MsrA inhibitor	proCasp7 act	proCasp3 act	Bfl-1 A1 inh	MsrA conf
COc1ccc(NS(=O)(=O)c2cccc(C(=O)NN=Cc3ccc(OC)cc3OC)c2)cc1	0.4	1.5	16.2	10.3	0.9	.
Cc1ccc(S(=O)(=O)N2CCOCC2)cc1NC(=O)CN(C)CC(=O)Nc1cccc(F)c1	-1.7	1.9	.	.	.	.
COC(=O)CSc1nn(-c2ccc(F)cc2)c(=S)s1	-2.2	5.2*	1.4	2.4	0.0	2.3
CCOc1cc(C)cc2oc(=O)cc(-c3ccccc3)c12	-1.4	6.5*	-1.6	-1.2	0.3	5.1*
COc1ccccc1C(=O)Nc1cccc(S(=O)(=O)N2CCCC2)c1	-2.4	0.1	-0.5	0.3	0.8	.
CC1CCCC(NC(=O)c2ccncc2)C1C (configuration not stated)	-3.2	-1.8	3.1	-3.9	-0.7	.
S=c1[nH]nc(Nc2cccc(Cl)c2)s1	-2.8	2.0	-29.0	-21.3	-1.7	.
COc1cc(C2CC(c3ccccc3)=NN2c2ccccc2)ccc1OCC(=O)O (configuration not stated)	-4.2	2.4	0.3	3.4	0.6	.
CN(C)c1ccc(/C=N/Nc2ccc(-n3ccnc3)nn2)cc1	-6.9	6.0*	1.8	-11.3	0.5	2.9
COc1cc2c(cc1OC)[C@@H](NC(=O)c1ccncc1)[C@H](C)[C@H]2c1ccccc1	.	0.2	.	.	.	.
CCCC(C)C(=O)NC1CCCCN(C)C1=O (configuration not stated)	.	-0.5	.	.	.	.
C#CCNC(=O)C[C@H]1C[C@@]2(C(=O)OC)C(=C[C@H](C3CCCC3)O[C@@H]2C)N(CCCCCCCC)C1=O	.	0.2	.	.	.	.
COc1ccc(O)c(C=NCC(C)N=Cc2cc(OC)ccc2O)c1 (configuration not stated)	-8.1	0.8	-2.8	15.1	0.6	.
O=C(N[C@H](C(=O)N1CCC[C@H]1C(=O)NCc1ccccc1)C1CCCCC1)c1ccc(Cl)c(Cl)c1	.	1.6	.	.	.	.
COc1ccc(-c2cc(C(F)(F)F)nc(S(C)(=O)=O)n2)cc1	-8.9	5.4*	1.8	1.4	0.2	1.7
O=C1N=C(N2C=CC(=C3C=CNC=C3)C=C2)/C(=C/N=NC(=O)c2ccccc2O)S1	-5.3	5.8*	-8.6	-9.5	0.1	6.6*
C=C1[C@@H](CCO)N(S(=O)C(C)(C)C)C[C@@H]1C (some centres not stated)	.	0.0	.	.	.	.
CC(Nc1cc(N2CCN(S(=O)(=O)N(C)C)CC2)ccc1[N+](=O)[O-])c1ccccc1 (configuration not stated)	-4.0	8.5*	0.1	5.9	1.2	8.0*
COc1ccc(/C=C/C(=O)c2ccc(O)cc2)cc1	-9.7	5.2*	4.2	8.5	-8.5	4.2
CC(=O)C1CCC2C3CCC4CC(=O)CCC4(C)C3C(C)(O)CC12C (configuration not stated)	-1.9	0.0	.	.	.	.
